From PMC8451076 (International Journal of Nanomedicine, 2021)
Structures can show the parent of a compound that is named as a salt. Where two headings read alike, the source gives them in different places.

Legend:
[1] = Metabolism stability of BBR in intestinal S9; assay type: in vitro ADME; conditions: mouse, intestinal S9, pH 7.4
Procedure, shortened: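 Mouse intestinal S9 (2 mg/mL) plus test material (BBR final 10 μg/mL) in 50 mM Tris-HCl pH 7.4 was preincubated 5 min at 37°C, then started with NADPH (1 mg/mL). After 0.5 or 1 h, reactions were stopped with equal-volume chilled methanol containing carbamazepine internal standard and centrifuged. Residual BBR and demethylberberine were measured by LC-MS/MS.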

[2] = Solubility of BBR in supersaturated aqueous solutions; assay type: physicochemical; conditions: water, thermodynamic from solid
Procedure, shortened: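 Supersaturated aqueous preparations, each at 10 mg/mL BBR, were sonicated 1 h and centrifuged at 16,000 rpm for 10 min. BBR in the supernatant was quantified by LC-MS. n = 6.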

[3] = assay type: physicochemical
Procedure, shortened: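 Test material containing 10 mg BBR was enclosed in a blank capsule and run in a rotating-basket tester at 50 rpm and 37 ± 0.5°C. Medium was 900 mL HCl buffer (2.0 g NaCl, pH 1.2; sampled 5–90 min) or 0.2 M sodium phosphate (pH 6.8; sampled 2.5 min–6 h). Samples were 0.22-μm filtered and centrifuged, then BBR was quantified by LC-MS. n = 6.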

[4] = Transportation of BBR across MDCK-MDR1 cell monolayer; assay type: in vitro ADME, canine; conditions: dog
Procedure, shortened: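 MDCK-MDR1 cells were grown in DMEM/10% FBS/15 mM HEPES and seeded on polycarbonate Transwells (2×10^5 cells/mL) until TEER exceeded 500 Ω·cm2. Cells were equilibrated 20 min in HBSS (pH 7.2). BBR (final 10 μg/mL) was added apical or basolateral, and both sides were sampled after 2 or 4 h for LC-MS/MS. Papp = ΔQ/(Δt·A·C0), with A 0.33 cm2.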

[5] = cited from earlier work; for oral bioavailability: purified constituents of TCMs
[6] = system: Caco-2 cells; assay: Uptake of BBR in Caco-2 cells with endocytosis inhibitors; assay type: cell-based, human; conditions: Nnps containing 10 μg/mL BBR, 4 h, indomethacin 100 μg/mL, chlorpromazine 10 μg/mL, cytochalasin D 5 μM

With `COc1ccc2cc3[n+](cc2c1OC)CCc1cc2c(cc1-3)OCO2` [BBR, berberine hydrochloride] the half-life at 10 μg/mL [1] was 2.48 h, the solubility at 1 h [2] was roughly 3700 µg/mL and the “dissolution rate of BBR” value ([3]; artificial gastric juice (pH 1.2), 15 min) was 7.5%. For the same molecule, the “dissolution rate of BBR” value ([3]; artificial gastric juice (pH 1.2), end point) was 35.3%, the “dissolution rate of BBR” value ([3]; artificial intestinal juice (pH 6.8), 15 min) was 1.8% and the “dissolution rate of BBR” value ([3]; artificial intestinal juice (pH 6.8), end point 6 h) was 60.9%. The Papp at 10 μg/mL [4] was less than 1 ×10⁻⁶ cm/s, the “bioavailability of oral BBR” value ([5]; oral) was 0.36% and the “fraction of BBR excreted directly with feces after oral administration” value ([5]; oral) was “approximately 56%”. For the same molecule, the “intestinal elimination of the oral dose” value ([5]; oral) was 43.5% and the oral bioavailability [5] was “less than 5%”.

For `CN(C)CCCN1c2ccccc2Sc2ccc(Cl)cc21` [Chlorpromazine, chlorpromazine], the “effect of endocytosis inhibitor on uptake of BBR carried by the Nnps” value (shortened to “effect of endocytosis inhibitor”) [6] was “promoted the uptake”.

For `COc1ccc2c(c1)c(CC(=O)O)c(C)n2C(=O)c1ccc(Cl)cc1` [Indomethacin, indomethacin], the “effect of endocytosis inhibitor” value [6] was “significantly reduced”.

For `CC(C)=CCC[C@](C)(O[C@@H]1O[C@H](CO[C@@H]2OC[C@H](O)[C@H](O)[C@H]2O)[C@@H](O)[C@H](O)[C@H]1O)[C@H]1CC[C@]2(C)[C@@H]1[C@H](O)C[C@@H]1[C@@]3(C)CC[C@H](O[C@@H]4O[C@H](CO)[C@@H](O)[C@H](O)[C@H]4O[C@@H]4O[C@H](CO)[C@@H](O)[C@H](O)[C@H]4O)C(C)(C)[C@@H]3CC[C@]12C` [Rb2, ginsenoside Rb2], the oral bioavailability [5] is listed as “less than 5%”.

For `CC(C)=CCC[C@](C)(O[C@@H]1O[C@H](CO[C@@H]2OC[C@@H](O)[C@H](O)[C@H]2O)[C@@H](O)[C@H](O)[C@H]1O)[C@H]1CC[C@]2(C)[C@@H]1[C@H](O)C[C@@H]1[C@@]3(C)CC[C@H](O[C@@H]4O[C@H](CO)[C@@H](O)[C@H](O)[C@H]4O[C@@H]4O[C@H](CO)[C@@H](O)[C@H](O)[C@H]4O)C(C)(C)[C@@H]3CC[C@]12C` [Rb3, ginsenoside Rb3], the oral bioavailability [5] is given as “less than 5%”.

In the case of `CC(C)(O)[C@@H]1CC[C@](C)([C@H]2[C@@H](O)C[C@@]3(C)[C@@H]4C[C@H](O[C@@H]5O[C@H](CO)[C@@H](O)[C@H](O)[C@H]5O)[C@H]5C(C)(C)[C@@H](O[C@@H]6OC[C@@H](O)[C@H](O)[C@H]6O)CC[C@@]56C[C@@]46CC[C@]23C)O1` [astragaloside IV], the oral bioavailability [5] is listed as “less than 5%”.

In the case of `O=C(O)[C@H]1O[C@@H](Oc2cc3oc(-c4ccccc4)cc(=O)c3c(O)c2O)[C@H](O)[C@@H](O)[C@@H]1O` [baicalin], the oral bioavailability [5] is given as “less than 5%”.

In the case of `COc1cc(/C=C/C(=O)CC(=O)/C=C/c2ccc(O)c(OC)c2)ccc1O` [curcumin], the oral bioavailability [5] is listed as “less than 5%”.

For `C=C1[C@@H](C)[C@H]2[C@H](Cc3ccccc3)NC(=O)[C@]23[C@H](OC(C)=O)/C=C/[C@@](C)(O)C(=O)[C@@H](C)C/C=C/[C@H]3[C@@H]1O` [cytochalasin D], the “effect of endocytosis inhibitor” value [6] was “promoted the uptake”.

In the case of `CC(C)=CCC[C@](C)(O[C@@H]1O[C@H](CO[C@@H]2O[C@H](CO)[C@@H](O)[C@H](O)[C@H]2O)[C@@H](O)[C@H](O)[C@H]1O)[C@H]1CC[C@]2(C)[C@@H]1[C@H](O)C[C@@H]1[C@@]3(C)CC[C@H](O[C@@H]4O[C@H](CO)[C@@H](O)[C@H](O)[C@H]4O[C@@H]4O[C@H](CO)[C@@H](O)[C@H](O)[C@H]4O)C(C)(C)[C@@H]3CC[C@]12C` [ginsenoside Rb1], the oral bioavailability [5] is given as “less than 5%”.

For `CC1(C)[C@@H](O[C@H]2O[C@H](C(=O)O)[C@@H](O)[C@H](O)[C@H]2O[C@@H]2O[C@H](C(=O)O)[C@@H](O)[C@H](O)[C@H]2O)CC[C@]2(C)[C@H]3C(=O)C=C4[C@@H]5C[C@@](C)(C(=O)O)CC[C@]5(C)CC[C@@]4(C)[C@]3(C)CC[C@@H]12` [glycyrrhizin], the oral bioavailability [5] is given as “less than 5%”.

In the case of `Cc1coc2c1C(=O)C(=O)c1c-2ccc2c1CCCC2(C)C` [tanshinone IIA], the oral bioavailability [5] is listed as “less than 5%”.
